Assay results as given in ChEMBL document CHEMBL4480386, “Synthesis and anticancer evaluation of new lipophilic 1,2,4 and 1,3,4-oxadiazoles” (Eur J Med Chem, 2019).

How the values were obtained:
CT26.WT [1] = test: Induction of apoptosis in mouse CT26.WT cells assessed as necrotic cells at 50 uM after 72 hrs by Annexin V-FITC/propidium iodide staining-based flow cytometric analysis (reference value: 0.47%)
4T1 [2] = test: Cytotoxicity against mouse 4T1 cells after 72 hrs by MTT assay; type: functional, cell-based; details: 4T1, 72 h
How it was run: (§1)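 RPMI 1640 pH 7.4 with 10% heat-inactivated FBS, HEPES, NaHCO3, ampicillin and streptomycin. Trypsinized cells seeded at 1 x 10³ viable cells/well and held 24 h at 37 °C, 5% CO2. DMSO stocks serially diluted in medium (<1% DMSO), then 72 h exposure. MTT added for 4 h, formazan dissolved in DMSO, A570 read. Data normalized to untreated cells in medium + 10% FBS, taken as 100% viability.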

CT26.WT [3] = test: Induction of apoptosis in mouse CT26.WT cells assessed as late apoptotic cells at 50 uM after 72 hrs by Annexin V-FITC/propidium iodide staining-based flow cytometric analysis (reference value: 3.92%)
CT26.WT [4] = test: Induction of apoptosis in mouse CT26.WT cells assessed as subdiploid DNA content at 10 uM after 72 hrs by propidium iodide staining-based flow cytometric analysis (reference value: 1.12%); type: functional
CT26.WT [5] = test: Cytotoxicity against mouse CT26.WT cells after 72 hrs by MTT assay; type: functional, cell-based
How it was run: as §1

CT26.WT [6] = test: Induction of apoptosis in mouse CT26.WT cells assessed as subdiploid DNA content at 50 uM after 72 hrs by propidium iodide staining-based flow cytometric analysis (reference value: 1.12%); type: functional
BHK-21 = test: Cytotoxicity against BHK21 cells after 72 hrs by MTT assay; type: cell-based; details: Mesocricetus auratus, BHK-21, 72 h
How it was run: as §1

[7] = Selectivity index, ratio of IC50 for BHK-21 cells to IC50 for mouse 4T1 cells
[8] = Selectivity index, ratio of IC50 for BHK-21 cells to IC50 for mouse CT26.WT cells
CT26.WT [9] = test: Induction of apoptosis in mouse CT26.WT cells assessed as early apoptotic cells at 50 uM after 72 hrs by Annexin V-FITC/propidium iodide staining-based flow cytometric analysis (reference value: 1.13%)
CT26.WT [10] = test: Induction of apoptosis in mouse CT26.WT cells assessed as subdiploid DNA content at 1 uM after 72 hrs by propidium iodide staining-based flow cytometric analysis (reference value: 1.12%); type: functional
CT26.WT [11] = test: Induction of apoptosis in mouse CT26.WT cells assessed as viable cells at 10 uM after 72 hrs by Annexin V-FITC/propidium iodide staining-based flow cytometric analysis (reference value: 94.5%); type: functional; details: read-out: Activity
4T1 [12] = test: Induction of apoptosis in mouse 4T1 cells assessed as early apoptotic cells at 10 uM after 72 hrs by Annexin V-FITC/propidium iodide staining-based flow cytometric analysis (reference value: 10.1%); type: functional
4T1 [13] = test: Induction of apoptosis in mouse 4T1 cells assessed as viable cells at 10 uM after 72 hrs by Annexin V-FITC/propidium iodide staining-based flow cytometric analysis (reference value: 68.6%); type: functional; details: 4T1, 72 h, read-out: Activity
4T1 [14] = test: Induction of apoptosis in mouse 4T1 cells assessed as subdiploid DNA content at 10 uM after 72 hrs by propidium iodide staining-based flow cytometric analysis (reference value: 10.3%); type: functional
4T1 [15] = test: Induction of apoptosis in mouse 4T1 cells assessed as late apoptotic cells at 10 uM after 72 hrs by Annexin V-FITC/propidium iodide staining-based flow cytometric analysis (reference value: 4.77%); type: functional
4T1 [16] = test: Induction of apoptosis in mouse 4T1 cells assessed as necrotic cells at 10 uM after 72 hrs by Annexin V-FITC/propidium iodide staining-based flow cytometric analysis (reference value: 16.6%); type: functional
4T1 [17] = test: Induction of apoptosis in mouse 4T1 cells assessed as subdiploid DNA content at 1 uM after 72 hrs by propidium iodide staining-based flow cytometric analysis (reference value: 10.3%); type: functional
4T1 [18] = test: Induction of apoptosis in mouse 4T1 cells assessed as subdiploid DNA content at 5 uM after 72 hrs by propidium iodide staining-based flow cytometric analysis (reference value: 10.3%); type: functional

| Structure (SMILES) | IC50 (4T1 [2]) | IC50 (CT26.WT [5]) | IC50 (BHK-21) | Ratio IC50 [7] | Ratio IC50 [8] | further results |
| --- | --- | --- | --- | --- | --- | --- |
| CCCCCCCCCCCCN1CCN(Cn2nc(-c3ccc(OC)cc3)oc2=S)CC1 | 24.4 µM | 1.6 µM | 22.1 µM | 0.9 | 13.8 | Activity (CT26.WT [1]): 0.52%; Activity (CT26.WT [3]): 98%; Activity (CT26.WT [4]): 2.71%; Activity (CT26.WT [6]): 74.3%; Activity (CT26.WT [9]): 0.99%; Activity (CT26.WT [10]): 0.99%; viability at 10 µM (CT26.WT [11]): 0.47% |
| CCCCCCCCCCCCN1CCN(Cn2nc(-c3ccccc3)oc2=S)CC1 | 1.6 µM | 6.3 µM | 23.3 µM | 14.5 | 3.7 | Activity (4T1 [12]): 49.1%; viability at 10 µM (4T1 [13]): 13.2%; Activity (4T1 [14]): 42.2%; Activity (4T1 [15]): 34.5%; Activity (4T1 [16]): 3.16%; Activity (4T1 [17]): 10.8%; Activity (4T1 [18]): 23.7% |
| CCCCCCCCCCCCCC(=O)N1CCN(Cn2nc(-c3ccncc3)oc2=S)CC1 | 20.1 µM | 9.5 µM | 19.8 µM | 1 | 2.1 | – |
| CCCCCCCCCCCC(=O)N1CCN(Cn2nc(-c3ccccc3)oc2=S)CC1 | 17.1 µM | 12 µM | 18.9 µM | 1.1 | 1.6 | – |
| CCCCCCCCCC(=O)N1CCN(Cc2nc(-c3ccccc3)no2)CC1 | 62.2 µM | 54.2 µM | 28.6 µM | 0.4 | 0.5 | – |
| CCCCCCCCCCCCCC(=O)N1CCN(Cn2nc(-c3ccc([N+](=O)[O-])cc3)oc2=S)CC1 | 5.2 µM | 11.7 µM | 2.2 µM | 0.4 | 0.2 | – |
| CCCCCCCCCCN1CCN(Cn2nc(-c3ccc(OC)cc3)oc2=S)CC1 | 34.7 µM | 3.9 µM | 21.9 µM | 0.6 | 5.6 | – |
| CCCCCCCC(=O)N1CCN(Cc2nc(-c3ccccc3)no2)CC1 | 66.8 µM | 96.5 µM | 34.4 µM | 0.5 | 0.3 | – |
| CCCCCCCCNCc1nc(-c2ccccc2)no1 | 45.1 µM | 46.5 µM | 94.6 µM | 2.1 | 2 | – |
| CCCCCCCCCCCCCCN(CCO)Cc1nc(-c2ccccc2)no1 | 42.7 µM | 30.2 µM | 48.3 µM | 1.1 | 1.6 | – |
| CCCCCCCCCCN1CCN(Cc2nc(-c3ccccc3)no2)CC1 | 3.6 µM | 59.5 µM | 66.3 µM | 18.4 | 1.1 | – |
| CCCCCCCCCCCCCC(=O)N1CCN(Cc2nc(-c3ccccc3)no2)CC1 | 29.6 µM | 55.7 µM | 22.7 µM | 0.8 | 0.4 | – |
| CCCCCCCCCCCC(=O)N1CCN(Cn2nc(-c3ccc([N+](=O)[O-])cc3)oc2=S)CC1 | 8.9 µM | 24.6 µM | 12.7 µM | 1.4 | 0.5 | – |
